Test results as given in ChEMBL document CHEMBL1152501, “Mannosylated saponins based on oleanolic and glycyrrhizic acids. Towards synthetic colloidal antigen delivery systems” (2009).

Legend:
[1] = Immunostimulatory activity in C57BL/6 mouse BMDC assessed as increase in mean fluorescence intensity of MHC class2 expression at 10 ug relative to untreated control; format: functional
Procedure, shortened: (§1)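 Bone marrow stem cells from C57Bl/6 J mice grown 6 days in IMDM with 5% FBS, penicillin/streptomycin, glutamax, 2-mercaptoethanol and 20 ng/ml GM-CSF, 37 °C, 5% CO2. Seeded at 5 × 10^5 cells/mL and pulsed with formulations holding 10 µg saponin (cholesterol/phosphatidylcholine film hydration); LPS 10 µg/mL positive control. After 48 h, flow cytometry gated on propidium iodide-negative CD11c+ cells. MFI divided by medium-only MFI. Run 1–3 times.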

[2] = Immunostimulatory activity in C57BL/6 mouse BMDC assessed as increase in mean fluorescence intensity of CD86 expression at 10 ug relative to untreated control; format: functional; procedure, shortened: as §1

Row | Structure (SMILES) | fold change (FC) [1] | fold change (FC) [2]
1 | COC(=O)[C@H]1O[C@@H](O[C@H]2CC[C@]3(C)[C@H]4C(=O)C=C5[C@@H]6C[C@@](C)(C(=O)O)CC[C@]6(C)CC[C@@]5(C)[C@]4(C)CC[C@H]3C2(C)C)[C@H](O[C@@H]2O[C@H](C(=O)O)[C@@H](O)[C@H](O)[C@H]2O)[C@@H](O)[C@@H]1O | 1.5 | 0.9
2 | COC(=O)[C@H]1O[C@@H](O[C@H]2CC[C@]3(C)[C@H]4C(=O)C=C5[C@@H]6C[C@@](C)(C(=O)O[C@@H]7O[C@H](CO)[C@@H](O)[C@H](O)[C@H]7O)CC[C@]6(C)CC[C@@]5(C)[C@]4(C)CC[C@H]3C2(C)C)[C@H](O[C@@H]2O[C@H](C(=O)O)[C@@H](O)[C@H](O)[C@H]2O)[C@@H](O)[C@@H]1O | 1.3 | 1.3
3 | COC(=O)[C@H]1O[C@@H](O[C@H]2[C@H](O[C@H]3CC[C@]4(C)[C@H]5C(=O)C=C6[C@@H]7C[C@@](C)(C(=O)O)CC[C@]7(C)CC[C@@]6(C)[C@]5(C)CC[C@H]4C3(C)C)O[C@H](C(=O)O)[C@@H](O)[C@@H]2O)[C@H](O)[C@@H](O)[C@@H]1O | 1.4 | 0.9
4 | COC(=O)[C@H]1O[C@@H](O[C@H]2[C@H](O[C@H]3CC[C@]4(C)[C@H]5C(=O)C=C6[C@@H]7C[C@@](C)(C(=O)O[C@@H]8O[C@H](CO)[C@@H](O)[C@H](O)[C@H]8O)CC[C@]7(C)CC[C@@]6(C)[C@]5(C)CC[C@H]4C3(C)C)O[C@H](C(=O)O)[C@@H](O)[C@@H]2O)[C@H](O)[C@@H](O)[C@@H]1O | 1.1 | 1
5 | CC1(C)CC[C@]2(C(=O)O[C@H]3O[C@H](CO)[C@@H](O)[C@H](O)[C@@H]3O[C@H]3O[C@H](CO)[C@@H](O)[C@H](O)[C@@H]3O[C@H]3O[C@H](CO)[C@@H](O)[C@H](O)[C@@H]3O)CC[C@]3(C)C(=CC[C@@H]4[C@@]5(C)CC[C@H](O[C@H]6O[C@H](CO)[C@@H](O)[C@H](O)[C@@H]6O[C@H]6O[C@H](CO)[C@@H](O)[C@H](O)[C@@H]6O[C@H]6O[C@H](CO)[C@@H](O)[C@H](O)[C@@H]6O)C(C)(C)[C@@H]5CC[C@]43C)[C@@H]2C1 | 1 | 0.9
6 | CC1(C)CC[C@]2(C(=O)O[C@H]3O[C@H](CO[C@H]4O[C@H](CO)[C@@H](O)[C@H](O)[C@@H]4O)[C@@H](O)[C@H](O[C@H]4O[C@H](CO)[C@@H](O)[C@H](O)[C@@H]4O)[C@@H]3O)CC[C@]3(C)C(=CC[C@@H]4[C@@]5(C)CC[C@H](O[C@H]6O[C@H](CO[C@H]7O[C@H](CO)[C@@H](O)[C@H](O)[C@@H]7O)[C@@H](O)[C@H](O[C@H]7O[C@H](CO)[C@@H](O)[C@H](O)[C@@H]7O)[C@@H]6O)C(C)(C)[C@@H]5CC[C@]43C)[C@@H]2C1 | 1.3 | 2
7 | CC1(C)CC[C@]2(C(=O)O)CC[C@]3(C)C(=CC[C@@H]4[C@@]5(C)CC[C@H](O[C@H]6O[C@H](CO)[C@@H](O)[C@H](O)[C@@H]6O[C@H]6O[C@H](CO)[C@@H](O)[C@H](O)[C@@H]6O)C(C)(C)[C@@H]5CC[C@]43C)[C@@H]2C1 | 1.6 | 1.2
8 | COC(=O)[C@H]1O[C@@H](O[C@H]2[C@H](O[C@H]3CC[C@]4(C)[C@H]5C(=O)C=C6[C@@H]7C[C@@](C)(C(=O)O)CC[C@]7(C)CC[C@@]6(C)[C@]5(C)CC[C@H]4C3(C)C)O[C@H](C(=O)OC)[C@@H](O)[C@@H]2O)[C@H](O)[C@@H](O)[C@@H]1O | 1.1 | 0.9
9 | CC1(C)CC[C@]2(C(=O)O)CC[C@]3(C)C(=CC[C@@H]4[C@@]5(C)CC[C@H](O[C@H]6O[C@H](CO)[C@@H](O)[C@H](O)[C@@H]6O[C@H]6O[C@H](CO)[C@@H](O)[C@H](O)[C@@H]6O[C@H]6O[C@H](CO)[C@@H](O)[C@H](O)[C@@H]6O)C(C)(C)[C@@H]5CC[C@]43C)[C@@H]2C1 | 1.1 | 0.8
